The record followed here is PubChem BioAssay.

The nature of test [1]: Her2 expression decrease, cell viability multiplex – SKBR3 breast tumor cells, AlphaScreen, ATP viability, primary screen (AID 461;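 active = Her2 level under about 52% in both replicate screens, with viability over 70% of control, limit read from the data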;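 for Her2 level: lower value means less Her2 protein in the cells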;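 for viability: percent of carrier control wells set as 100% viability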). To be noted: SKBR3 Her2 protein level, 18-24 h, measured here: SKBR3 viability, ATP luminescence, at 10 µM. A general note: Bead proximity is the source of the signal in Alpha formats.
The target of test [2] is Receptor tyrosine-protein kinase erbB-2 (Homo sapiens) (UniProt P04626). The test is described as above. Conditions: 18-24 h, at 10 µM, stronger effect = lower value.
Test [3] in a line: reduced viability of SK-BR-3 breast cancer cells – cell-based, 24 h, human, pilot screen (AID 572;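 active = viability at or below 10% of carrier control in both of two separate runs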;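 note: compound exposure lasted between 18 and 24 h rather than exactly 24 h; 100% = carrier-treated control wells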). Conditions: SK-BR-3 viability, CellTiter-Glo luminescence, at 10 µM, stronger effect = lower value. (In general: Cellular ATP, detected with luciferase, serves as a proxy for viable cell number.)
Test [4] is described as follows: HUVEC growth inhibition – cell-based, human, primary screen (AID 575;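 active = viability at or below 30% in both replicate assays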;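 note: 100% = median of untreated cell wells with 0.1% DMSO on each plate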). To be noted: HUVEC proliferation, CellTiter-Glo luminescence, 72 h; at 10 µM; stronger effect = lower value. The procedure, abridged: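 System: primary human umbilical vein endothelial cells; Quantity: 1250 endothelial cells in each well; Buffer or medium: supplemented EBM, 2% fetal bovine serum; Doses: one dose, 10 µM final, 0.1% DMSO; Incubation: 72 h compound incubation; Technique: ATP-based CellTiter-Glo luminescent read; Evaluation: percent of median DMSO-control luminescence; Controls: vehicle and MePR control wells.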

Test [5] in a line: H69AR cell proliferation blockers – human, duplicate replicates, primary screen (AID 580).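 Note: 100% = mean luminescence of untreated wells and 0% = no signal.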 To be noted: H69AR lung tumor cells viability, ATP luminescence, 72 h; at 10 µM; stronger effect = lower value.
Test [6] is described as follows: MRP1 drug-resistance reversers in H69AR cells – cell-based, doxorubicin co-treatment, pilot screen (AID 601;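 active = viability loss from added drug above about 55%, and viability with drug at most 40%, in both replicates, limit read from the data, passing the limit was not always enough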). To be noted: CellTiter-Glo, 72 h, at 10 µM; for differential viability (reversal): stronger effect = higher value.
Test [7] can be described thus: yeast transport mutant growth inhibition pilot in 384-well plates, post-Golgi transport modulator project (AID 636; in the data active = inhibition above about 31%). To be noted: absorbance 615 nm, about 18 h, stronger effect = higher value.
The nature of test [8]: growth suppression of yeast trafficking mutant, preliminary HTS, modulators of trafficking downstream of Golgi apparatus project, 1536-format plate, OD 615 nm (AID 637; in the data active = inhibition above about 30%). To be noted: yeast transport mutant growth, absorbance 615 nm, 18 h; stronger effect = higher value.
The mark [9] stands for this setting: H69AR cells + 2 uM doxorubicin, measured here: viability with 2 uM doxorubicin, stronger effect = lower value.
[10] abbreviates: H69AR cells, compound alone cytotoxicity.

Structures are written as SMILES. The source made the active and inactive calls.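 Rule for the calls, unless noted: active = viability at or under a set limit in both replicates, limit being median viability minus 3 SD (cut at about 48% in these data, passing the limit was not always enough); inconclusive = at or under the limit in just one replicate; inactive = at or above the limit in both replicates.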

Receptor tyrosine-protein kinase erbB-2 (Homo sapiens), sequence (P04626 whole entry, looked up): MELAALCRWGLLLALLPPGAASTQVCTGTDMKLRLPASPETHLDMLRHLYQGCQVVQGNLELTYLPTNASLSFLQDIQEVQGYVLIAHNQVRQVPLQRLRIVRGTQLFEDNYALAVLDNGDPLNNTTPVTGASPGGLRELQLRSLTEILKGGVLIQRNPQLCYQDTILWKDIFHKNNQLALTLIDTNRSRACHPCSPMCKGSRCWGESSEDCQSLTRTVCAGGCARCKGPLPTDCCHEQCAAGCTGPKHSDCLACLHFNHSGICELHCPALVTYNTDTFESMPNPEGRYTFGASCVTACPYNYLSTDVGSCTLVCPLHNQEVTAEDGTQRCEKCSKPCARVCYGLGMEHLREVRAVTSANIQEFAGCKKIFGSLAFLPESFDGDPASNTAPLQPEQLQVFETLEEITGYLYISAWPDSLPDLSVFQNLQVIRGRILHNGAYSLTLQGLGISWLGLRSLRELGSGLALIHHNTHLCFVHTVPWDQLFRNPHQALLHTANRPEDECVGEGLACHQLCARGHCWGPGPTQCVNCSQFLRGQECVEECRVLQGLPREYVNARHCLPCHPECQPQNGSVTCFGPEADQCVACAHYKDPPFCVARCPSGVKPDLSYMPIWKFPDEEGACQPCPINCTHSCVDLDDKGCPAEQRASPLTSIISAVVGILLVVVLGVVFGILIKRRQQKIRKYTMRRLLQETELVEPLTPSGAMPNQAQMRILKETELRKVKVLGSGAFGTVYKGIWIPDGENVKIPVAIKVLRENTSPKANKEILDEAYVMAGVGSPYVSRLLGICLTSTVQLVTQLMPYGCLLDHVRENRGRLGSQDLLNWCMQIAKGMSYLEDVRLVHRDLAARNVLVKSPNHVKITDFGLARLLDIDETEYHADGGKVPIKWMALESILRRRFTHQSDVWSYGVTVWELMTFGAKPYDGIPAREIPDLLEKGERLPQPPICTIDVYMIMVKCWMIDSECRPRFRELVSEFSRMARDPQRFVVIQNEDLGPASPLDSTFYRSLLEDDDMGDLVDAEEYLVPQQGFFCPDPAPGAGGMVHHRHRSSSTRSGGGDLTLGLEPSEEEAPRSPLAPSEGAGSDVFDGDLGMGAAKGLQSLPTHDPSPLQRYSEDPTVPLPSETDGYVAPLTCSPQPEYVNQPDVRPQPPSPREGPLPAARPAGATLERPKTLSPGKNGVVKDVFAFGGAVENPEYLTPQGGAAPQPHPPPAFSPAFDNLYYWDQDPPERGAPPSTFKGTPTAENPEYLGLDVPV

Regarding `O=C(COC(=O)CCc1c[nH]c2ccccc12)NC1CCS(=O)(=O)C1` (stereo not given), the viability – broadly, a read-out of living cells in per cent, often relative to untreated cells – in test [1] was 87.5%; in test [3], 87.5% (inactive); in test [4], 90.8% (inactive); in test [5], 90.1% (inactive); in test [6] (setting [9]), 89.1%; in test [6] (setting [10]), 90.1%. For the same compound, the Her2 level in test [2] is 96% (inactive). Moreover, the differential viability (reversal) in test [6] (H69AR cells + 2 uM doxorubicin) is 1.06% (inactive). Also, the results for the inhibition in test [7] and in test [8] were 1.04% (inactive) and -4.76% (inactive), respectively.
With `COc1cccc(C(=O)Nc2ncc3c(n2)CC(C)CC3=O)c1` (stereo not given), the viability in test [1] was 97.5%; in test [3] it was 97.5% (inactive); in test [4], 107% (inactive); in test [5] it was 109% (inactive); in test [6] (setting [9]) it was 100%; in test [6] (setting [10]), 109%. Moreover, the Her2 level in test [2] was 88.5% (inactive). Also, in test [6] (H69AR cells + 2 uM doxorubicin), the differential viability (reversal) is 9.34% (inactive). Besides, the inhibition (in general, the change of the read-out against control, counted positive when it falls) in test [7] is -2.16% (inactive); in test [8] it was 2.22% (inactive).
Turning to `Cc1nn(C(=O)c2cc3sccc3[nH]2)c(C)c1C`, the viability in test [1] was 95%; in test [3], 95% (inactive); in test [4], 74.1% (inactive); in test [5] it was 106% (inactive); in test [6] (setting [9]), 103%; in test [6] (setting [10]), 106%. The Her2 level in test [2] is 104% (inactive). Also, the differential viability (reversal) in test [6] (H69AR cells + 2 uM doxorubicin) is 2.57% (inactive). Moreover, the inhibition in test [7] is -4.47% (inactive); in test [8], -4.83% (inactive).
Consider `O=S(=O)(NCCc1ccccn1)c1cccs1`, for which the viability in test [1] is 99%; in test [3], 99% (inactive); in test [4], 97.4% (inactive); in test [5], 101% (inactive); in test [6] (setting [9]), 98.3%; in test [6] (setting [10]) it was 101%. For the same compound, the Her2 level in test [2] was 93% (inactive). Besides, the differential viability (reversal) in test [6] (H69AR cells + 2 uM doxorubicin) is 2.29% (inactive). For the same compound, the inhibition was -7.07% (inactive) in test [7] and 4.1% (inactive) in test [8].
Turning to `Cn1nnnc1SCC(=O)NCc1ccco1`, the viability is 95% in test [1]; 95% (inactive) in test [3]; 91.8% (inactive) in test [4]; 95.8% (inactive) in test [5]; 86.3% in test [6] (setting [9]); 95.8% in test [6] (setting [10]). Further, in test [2], the Her2 level is 110% (inactive). For the same compound, in test [6] (H69AR cells + 2 uM doxorubicin), the differential viability (reversal) is 9.46% (inactive). In addition, the inhibition in test [7] was 1.2% (inactive); in test [8], -6.72% (inactive).
In the case of `O=C(Nc1cc(Cl)ccc1Cl)c1noc2c1CCCC2`, the viability in test [1] is 87.5%; in test [3] it was 87.5% (inactive); in test [4], 63.5% (inactive); in test [5] it was 83.5% (inactive); in test [6] (setting [9]), 86.9%; in test [6] (setting [10]), 83.5%. The Her2 level in test [2] was 90.5% (inactive). In test [6] (H69AR cells + 2 uM doxorubicin), the differential viability (reversal) is -3.4% (inactive). Moreover, the inhibition was -0.51% (inactive) in test [7] and -5.5% (inactive) in test [8].
For `CC(=O)c1ccc(NC(=O)c2noc3c2CCCCC3)cc1`, the viability is 126% in test [1]; 126% (inactive) in test [3]; 114% (inactive) in test [4]; 98% (inactive) in test [5]; 80.6% in test [6] (setting [9]); 98% in test [6] (setting [10]). For the same compound, the Her2 level in test [2] is 88% (inactive). The differential viability (reversal) in test [6] (H69AR cells + 2 uM doxorubicin) is 17.3% (inactive). Also, the results for the inhibition in test [7] and in test [8] were -5.26% (inactive) and 0.73% (inactive), respectively.
For the compound `COc1cccc(NC(=O)N2CCN(c3cccc(C)c3C)CC2)c1`, the viability in test [1] is 102%; in test [3] it was 102% (inactive); in test [4], 68.5% (inactive); in test [5] it was 82.8% (inactive); in test [6] (setting [9]), 87.4%; in test [6] (setting [10]), 82.8%. For the same compound, in test [2], the Her2 level was 72.5% (inactive). Moreover, in test [6] (H69AR cells + 2 uM doxorubicin), the differential viability (reversal) is -4.58% (inactive). Moreover, the values for the inhibition in test [7] and in test [8] were 1.82% (inactive) and -3% (inactive), respectively.
Turning to `COC(=O)C1CCN(C(=O)c2sc3nc(-c4ccc(F)cc4)cn3c2C)CC1`, the viability in test [1] is 76.5%; in test [3] it was 76.5% (inactive); in test [4], 99.8% (inactive); in test [5] it was 100% (inactive); in test [6] (setting [9]) it was 77.9%; in test [6] (setting [10]), 100%. In test [2], the Her2 level was 92% (inactive). In addition, the differential viability (reversal) in test [6] (H69AR cells + 2 uM doxorubicin) was 22.1% (inactive). Besides, the values for the inhibition in test [7] and in test [8] were -1.07% (inactive) and 0.81% (inactive), respectively.
On to `CCC(=O)N1CCc2cc(Br)cc(S(=O)(=O)CCC(=O)NCC3CCCO3)c21` (stereo not given), for which the viability is 118% in test [1]; 118% (inactive) in test [3]; 106% (inactive) in test [4]; 92.8% (inactive) in test [5]; 79.4% in test [6] (setting [9]); 92.8% in test [6] (setting [10]). Also, the Her2 level in test [2] is 90% (inactive). For the same compound, the differential viability (reversal) in test [6] (H69AR cells + 2 uM doxorubicin) is 13.4% (inactive). Besides, the inhibition in test [7] is -6.35% (inactive); in test [8], 6% (inactive).
On to `CCN(c1cccc(C(F)(F)F)c1)S(=O)(=O)c1ccc2c(c1)CCN2C(=O)C1CC1`, for which the viability in test [1] is 99%; in test [3] it was 99% (inactive); in test [4] it was 65.8% (inactive); in test [5], 82.5% (inactive); in test [6] (setting [9]) it was 82.9%; in test [6] (setting [10]) it was 82.5%. The Her2 level in test [2] was 120% (inactive). Further, in test [6] (H69AR cells + 2 uM doxorubicin), the differential viability (reversal) was -0.405% (inactive). The values for the inhibition in test [7] and in test [8] were -3.42% (inactive) and -1% (inactive), respectively.
As for `Cc1c(Cl)cccc1N1C(=O)c2ccccc2C1=O`, the viability in test [1] was 89.5%; in test [3] it was 89.5% (inactive); in test [4] it was 99.5% (inactive); in test [5] it was 111% (inactive); in test [6] (setting [9]) it was 108%; in test [6] (setting [10]) it was 111%. Further, the Her2 level in test [2] was 85.5% (inactive). Further, the differential viability (reversal) in test [6] (H69AR cells + 2 uM doxorubicin) was 2.93% (inactive). Further, the inhibition in test [7] is -4.86% (inactive); in test [8], -2.3% (inactive).
On to `CCOC(=O)C1=C(C)NC(C)=C(C(=O)OCC)C1c1cc(N)ccc1OC(F)F`, for which the viability is 78.5% in test [1]; 78.5% (inactive) in test [3]; 76.6% (inactive) in test [4]; 111% (inactive) in test [5]; 106% in test [6] (setting [9]); 111% in test [6] (setting [10]). The Her2 level in test [2] is 108% (inactive). For the same compound, the differential viability (reversal) in test [6] (H69AR cells + 2 uM doxorubicin) was 4.41% (inactive). The results for the inhibition in test [7] and in test [8] were 0.91% (inactive) and -7.21% (inactive), respectively.
`Cc1ccc2c(CNCc3ccco3)cc(=O)oc2c1`: the viability in test [1] is 117%; in test [3], 117% (inactive); in test [4] it was 84.1% (inactive); in test [5], 93.5% (inactive); in test [6] (setting [9]) it was 81.9%; in test [6] (setting [10]) it was 93.5%. For the same compound, the Her2 level in test [2] is 94.5% (inactive). For the same compound, the differential viability (reversal) in test [6] (H69AR cells + 2 uM doxorubicin) was 11.5% (inactive). Also, the inhibition in test [7] is -1.07% (inactive); in test [8], -4.03% (inactive).
Regarding `Cc1cc(NC(=O)CSc2nc3ccccc3n2CC(=O)N2CCCCC2)no1`, the viability in test [1] is 78%; in test [3], 78% (inactive); in test [4], 103% (inactive); in test [5] it was 86.2% (inactive); in test [6] (setting [9]) it was 77.8%; in test [6] (setting [10]), 86.2%. In test [2], the Her2 level was 70% (inactive). Also, the differential viability (reversal) in test [6] (H69AR cells + 2 uM doxorubicin) was 8.37% (inactive). Further, the inhibition in test [7] is -5.54% (inactive); in test [8], 3.61% (inactive).
Turning to `CCc1nccn1S(=O)(=O)c1ccc(C)c(C)c1`, the viability in test [1] is 119%; in test [3], 119% (inactive); in test [4], 96.7% (inactive); in test [5], 99.6% (inactive); in test [6] (setting [9]), 86.9%; in test [6] (setting [10]), 99.6%. Further, the Her2 level in test [2] is 92.5% (inactive). Also, the differential viability (reversal) in test [6] (H69AR cells + 2 uM doxorubicin) was 12.7% (inactive). Moreover, the inhibition in test [7] was -4.86% (inactive); in test [8], 16.2% (inactive).
